The source of these data is ChEMBL document CHEMBL3804757, “Cystoseira usneoides: A Brown Alga Rich in Antioxidant and Anti-inflammatory Meroditerpenoids” (J Nat Prod, 2016).

Data set [1] is described as follows: Cytotoxicity against human THP1 cells assessed as cell viability at 5 to 10 uM after 48 hrs by SRB assay. It counts as cell-based. The conditions noted are these: thp-1, 48 h.
Data set [2] in a line: Antiinflammatory activity against human THP1 cells assessed as inhibition of LPS-induced TNFalpha production pretreated for 1 hr before LPS challenge at 10 uM measured after 24 hrs by ELISA. It counts as functional, THP-1. Also on record: scale not given: the % may be the effect or the level left. In a few lines:
(§1)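 THP-1 cells (RPMI 1640, 10% FBS) differentiated to macrophages with PMA 0.2 μM final for 3 days, washed with cold PBS, then pre-incubated 1 h with compound diluted from DMSO stocks (0.1% DMSO). Stimulated with LPS at 1 μg/mL final. Supernatants taken after 24 h and TNF-α measured by ELISA. Dexamethasone 1 μM as positive control; an unstimulated control was included. Values are mean ± SE of four determinations.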
Background: An ELISA detects its analyte on a solid surface through an enzyme-linked reagent.

Data set [3] is described as follows: Antioxidant activity assessed as ABTS free radical scavenging activity after 6 mins by ABTS free radical decolorization assay relative to Trolox. The format is physicochemical. Also on record: concentration or dose not given beside the values. The conditions noted are these: 0.1 h. The essentials:
(§2)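 ABTS•+ generated by mixing 7 mM ABTS with 2.45 mM potassium persulfate (1:1) and holding 12–18 h in the dark at room temperature. It was then diluted in EtOH to A734 0.70 ± 0.02. 100 μL ethanolic compound was added to 2 mL of radical solution, and A734 read after 6 min against an EtOH control. % inhibition = [(A0−A1)/A0]×100, done in triplicate; Trolox served as standard.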

The nature of data set [4]: Antiinflammatory activity against human THP1 cells assessed as inhibition of LPS-induced TNFalpha production pretreated for 1 hr before LPS challenge at 8 uM measured after 24 hrs by ELISA. The format is functional, THP-1. Also on record: scale not given: the % may be the effect or the level left. In a few lines:
as §1

Data set [5] in a line: Antiinflammatory activity against human THP1 cells assessed as inhibition of LPS-induced TNFalpha production pretreated for 1 hr before LPS challenge at 5 uM measured after 24 hrs by ELISA. The format is functional, THP-1. On the set-up: scale not given: the % may be the effect or the level left. In a few lines:
as §1

Data set [6] can be described thus: Antioxidant activity assessed as ABTS free radical scavenging activity after 6 mins by ABTS free radical decolorization assay. It counts as physicochemical. The essentials: as §2

Turning to `COc1c(C)cc(O)cc1C/C=C(\C)CC(=O)/C=C(\C)CC/C=C(\C)CCC(O)C(C)(C)O` (stereo not drawn), the results for the Activity result in data set [1], in data set [2] and in data set [3] were “Non-toxic”, 21% and 37%, respectively.

In the case of `COc1c(C)cc(O)cc1C/C=C(\C)CC(=O)/C=C(/C)CCCC(C)C(=O)CC(O)C(C)(C)O` (stereo not drawn), the Activity entry in data set [1] is “Non-toxic”; in data set [4] it was 21%; in data set [3] it was 37%.

Turning to `COc1c(C)cc(O)cc1C/C=C(\C)CC(=O)/C=C(/C)CCC[C@@]1(C)O[C@H](C(C)(C)O)C[C@H]1O`, the Activity result in data set [1] was “Non-toxic”; in data set [4] it was 21%; in data set [3] it was 62%.

Regarding `C/C(=C/C(=O)C/C(C)=C/Cc1cc(O)cc(C)c1O)CCCC(C)(O)C(=O)/C=C/C(C)(C)O` (stereo not drawn), the results for the Activity entry in data set [1], in data set [2] and in data set [3] were “Non-toxic”, 81% and 81%, respectively.

With `COc1c(C)cc(O)cc1C/C=C(\C)CC(=O)/C=C(/C)CC/C=C(\C)C(O)CC1OC1(C)C` (stereo not drawn), the Activity result in data set [1] was “Non-toxic”; in data set [4] it was 21%; in data set [3] it was 37%.

For `C/C(=C\C(=O)C/C(C)=C/Cc1cc(O)cc(C)c1O)CCCC(C)(O)C(=O)/C=C/C(C)(C)O` (stereo not drawn), the Activity result in data set [1] is given as “Non-toxic”; in data set [2], 69%; in data set [3], 87%.

As for `COc1c(C)cc(O)cc1C/C=C(\C)CC(=O)/C=C(\C)C(O)CCC(C)(O)C(=O)/C=C/C(C)(C)O` (stereo not drawn), the Activity entry in data set [1] is “Non-toxic”; in data set [4], 79%; in data set [3] it was 62%.

Consider `COc1c(C)cc(O)cc1C/C=C(\C)CC(=O)/C=C(/C)CCC[C@@]1(C)O[C@@H](C(C)(C)O)CC1=O`, for which the Activity in data set [3] is listed as 62%.

As to `C/C(=C/C(=O)C/C(C)=C/Cc1cc(O)cc(C)c1O)CCCC(C)C(=O)/C=C/C(C)(C)O` (stereo not drawn), the values for the Activity entry in data set [1], in data set [2] and in data set [3] were “Non-toxic”, 21% and 77%, respectively.

Consider `COc1c(C)cc(O)cc1C/C=C(\C)CC(=O)/C=C(/C)CC/C=C(\C)CCC(O)C(C)(C)O` (stereo not drawn), for which the results for the Activity entry in data set [1], in data set [5] and in data set [3] were “Non-toxic”, 59% and 62%, respectively.

As to `C/C(=C\C(=O)C/C(C)=C/Cc1cc(O)cc(C)c1O)CCCC(C)C(=O)/C=C/C(C)(C)O` (stereo not drawn), the values for the Activity entry in data set [1], in data set [5] and in data set [3] were “Non-toxic”, 53% and 77%, respectively.

Consider `COc1c(C)cc(O)cc1C/C=C(\C)CC(=O)/C=C(\C)CCC[C@@]1(C)O[C@@H](C(C)(C)O)CC1=O`, for which, in data set [3], the Activity was 37%.

As a reminder, the EC50 is the midpoint of the concentration-response curve. On to `Cc1c(C)c2c(c(C)c1O)CCC(C)(C(=O)O)O2` (stereo not drawn) [TROLOX], for which the EC50 in data set [6] came to 12 µM.
